From ChEMBL document CHEMBL1782029, “Synthesis and biological evaluation of N-substituted benzo[c]phenanthrolines and benzo[c]phenanthrolinones as antiproliferative agents” (Eur J Med Chem, 2011)
Calls of active or inactive are those of the source. No cut-off for these calls is given here.

How the values were obtained:
[1] = system: HT-29; test: Cell cycle arrest in human HT-29 cells at G2/M phase at 0.1 to 2.5 uM after 48 hrs using propidium iodide staining by FACS analysis; assay type: functional, cell-based
Outline: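 Exponentially growing HT-29 colon carcinoma cells (300,000 per well) were plated for 24 h, then exposed to 0.1, 1 or 2.5 µM compound for 48 h. Cells were fixed, stained with propidium iodide and analysed by flow cytometry (FACScan).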

[2] = molecular target: T1, DNA topoisomerase 1 (Homo sapiens) (UniProt P11387); test: Inhibition of human recombinant topoisomerase 1-mediated relaxation of supercoiled pUC19 DNA assessed as formation of nicked DNA at 0.1 to 5 uM using ethidium bromide staining by agarose gel electrophoresis
T1 sequence (whole entry): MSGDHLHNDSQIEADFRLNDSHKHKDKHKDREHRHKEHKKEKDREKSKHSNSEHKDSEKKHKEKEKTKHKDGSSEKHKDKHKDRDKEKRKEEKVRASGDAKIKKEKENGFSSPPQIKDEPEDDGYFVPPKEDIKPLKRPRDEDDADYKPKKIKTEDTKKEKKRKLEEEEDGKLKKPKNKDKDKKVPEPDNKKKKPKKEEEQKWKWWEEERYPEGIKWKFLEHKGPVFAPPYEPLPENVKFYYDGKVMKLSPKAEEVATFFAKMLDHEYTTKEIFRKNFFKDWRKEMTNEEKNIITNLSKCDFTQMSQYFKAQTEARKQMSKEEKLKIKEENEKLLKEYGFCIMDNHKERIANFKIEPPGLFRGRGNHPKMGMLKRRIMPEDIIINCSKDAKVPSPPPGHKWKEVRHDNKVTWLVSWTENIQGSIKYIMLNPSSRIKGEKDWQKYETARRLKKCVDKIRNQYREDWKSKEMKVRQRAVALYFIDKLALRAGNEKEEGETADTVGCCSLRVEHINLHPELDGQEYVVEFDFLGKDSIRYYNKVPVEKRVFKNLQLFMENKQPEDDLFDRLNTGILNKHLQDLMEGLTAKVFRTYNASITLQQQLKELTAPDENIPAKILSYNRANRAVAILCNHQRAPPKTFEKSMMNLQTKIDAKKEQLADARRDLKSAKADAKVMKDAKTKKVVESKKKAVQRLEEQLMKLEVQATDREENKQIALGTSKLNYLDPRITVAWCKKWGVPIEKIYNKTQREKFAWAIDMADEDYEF
Outline: (§1)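 Supercoiled pUC19 plasmid (130 ng) was incubated with 4 units of human recombinant Top1 at 37 °C for 45 min in relaxation buffer (50 mM Tris pH 7.8, 50 mM KCl, 10 mM MgCl2, 1 mM DTT, 1 mM EDTA, 1 mM ATP) with increasing compound concentrations. Products were resolved on 1% agarose at room temperature, 2 h at 120 V, then stained with ethidium bromide and imaged under UV.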

[3] = molecular target: DNA topoisomerase 2-alpha (Homo sapiens) (UniProt P11388); test: Inhibition of human topoisomerase 2 assessed as formation of nicked form of supercoiled pUC19 DNA at 50 uM after 45 mins using ethidium bromide staining by agarose gel analysis
DNA topoisomerase 2-alpha (Homo sapiens), sequence (P11388 whole entry, the tested form may be a part): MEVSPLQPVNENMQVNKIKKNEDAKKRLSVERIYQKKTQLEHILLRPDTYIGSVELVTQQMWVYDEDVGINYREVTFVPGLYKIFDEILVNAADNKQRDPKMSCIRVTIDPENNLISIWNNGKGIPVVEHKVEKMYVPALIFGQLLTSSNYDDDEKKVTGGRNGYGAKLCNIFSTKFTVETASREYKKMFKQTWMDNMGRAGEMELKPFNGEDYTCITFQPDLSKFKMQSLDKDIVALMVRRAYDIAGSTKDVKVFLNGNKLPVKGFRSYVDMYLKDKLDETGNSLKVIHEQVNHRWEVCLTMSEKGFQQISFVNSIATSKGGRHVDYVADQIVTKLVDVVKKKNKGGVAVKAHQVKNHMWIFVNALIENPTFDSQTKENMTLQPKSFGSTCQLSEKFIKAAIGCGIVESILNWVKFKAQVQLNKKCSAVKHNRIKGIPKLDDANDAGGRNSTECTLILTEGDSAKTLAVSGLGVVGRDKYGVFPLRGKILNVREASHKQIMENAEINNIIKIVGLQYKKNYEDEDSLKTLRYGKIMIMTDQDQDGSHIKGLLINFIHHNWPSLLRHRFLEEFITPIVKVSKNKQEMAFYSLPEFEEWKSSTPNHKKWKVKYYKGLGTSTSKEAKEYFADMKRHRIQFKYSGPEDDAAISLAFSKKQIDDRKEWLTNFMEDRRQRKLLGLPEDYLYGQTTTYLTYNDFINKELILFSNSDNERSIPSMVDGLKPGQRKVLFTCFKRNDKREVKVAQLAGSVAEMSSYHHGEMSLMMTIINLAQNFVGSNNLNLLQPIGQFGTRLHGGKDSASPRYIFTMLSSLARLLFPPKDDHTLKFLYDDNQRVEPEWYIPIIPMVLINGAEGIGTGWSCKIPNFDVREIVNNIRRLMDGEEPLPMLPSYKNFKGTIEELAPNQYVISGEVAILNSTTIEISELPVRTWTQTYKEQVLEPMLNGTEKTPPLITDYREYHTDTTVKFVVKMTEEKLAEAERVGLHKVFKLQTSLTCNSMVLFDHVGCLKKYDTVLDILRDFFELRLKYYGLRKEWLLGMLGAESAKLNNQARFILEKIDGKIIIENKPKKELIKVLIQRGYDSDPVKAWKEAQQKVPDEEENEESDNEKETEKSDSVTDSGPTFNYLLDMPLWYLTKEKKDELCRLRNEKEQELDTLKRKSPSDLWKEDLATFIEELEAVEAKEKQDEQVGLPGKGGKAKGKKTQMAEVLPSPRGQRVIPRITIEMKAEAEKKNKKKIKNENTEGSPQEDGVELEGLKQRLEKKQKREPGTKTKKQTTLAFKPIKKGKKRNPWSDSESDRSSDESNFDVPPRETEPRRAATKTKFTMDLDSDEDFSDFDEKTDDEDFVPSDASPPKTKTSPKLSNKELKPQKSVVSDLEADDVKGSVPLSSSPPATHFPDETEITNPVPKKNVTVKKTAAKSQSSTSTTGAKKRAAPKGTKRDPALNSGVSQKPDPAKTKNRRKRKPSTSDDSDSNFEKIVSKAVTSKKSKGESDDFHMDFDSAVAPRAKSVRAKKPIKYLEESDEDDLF

[4] = molecular target: T1, DNA topoisomerase 1 (Homo sapiens); test: Inhibition of human recombinant topoisomerase 1 assessed as cleavage of 117-mer DNA fragment at 20 to 50 uM using ethidium bromide staining by agarose gel electrophoresis analysis
[5] = system: Calf thymus DNA; test: Binding affinity to calf thymus DNA by circular dichroism analysis; assay type: nucleic-acid assay; conditions: Bos taurus
[6] = molecular target: DNA topoisomerase 2-alpha (Homo sapiens) (UniProt P11388); test: Inhibition of human topoisomerase 2 assessed as formation of linear form of supercoiled pUC19 DNA at 50 uM after 45 mins using ethidium bromide staining by agarose gel analysis
[7] = molecular target: T1, DNA topoisomerase 1 (Homo sapiens); test: Inhibition of camptothecin-induced poisoning effect of human topoisomerase 1 assessed as suppression of CPT-induced 117 bp DNA cleavage by SDS-PAGE analysis
[8] = molecular target: T1, DNA topoisomerase 1 (Homo sapiens); test: Inhibition of human recombinant topoisomerase 1-mediated relaxation of supercoiled pUC19 DNA assessed as formation of nicked DNA at 0.2 to 10 uM using ethidium bromide staining by agarose gel electrophoresis; outline: as §1
[9] = system: Nucleic Acid; test: Binding affinity to 265 bp of 3'-end-radio-labelled DNA fragment at 0.5 to 5 uM treated 15 mins before Dnase 1-mediated digestion by footprinting assay; assay type: nucleic-acid assay
Outline: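 DNase I footprinting. It was equilibrated with compound for 15 min at 37 °C, then digested 3 min with DNase I (0.01 unit/ml) in 20 mM NaCl, 2 mM MgCl2, 2 mM MnCl2, pH 7.3. Samples were lyophilised, denatured at 90 °C and run on an 8% denaturing polyacrylamide gel.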

[10] = system: Calf thymus DNA; test: Binding affinity to calf thymus DNA at 20 uM by UV-vis spectrophotometry analysis; assay type: nucleic-acid assay; conditions: Bos taurus
[11] = system: HT-29; test: Cytotoxicity against human HT-29 cells after 72 hrs by MTS assay; assay type: functional, cell-based; conditions: HT-29, 72 h
[12] = molecular target: DNA topoisomerase 2-alpha (Homo sapiens) (UniProt P11388); conditions: 50 uM
[13] = molecular target: DNA topoisomerase 2-alpha (Homo sapiens) (UniProt P11388); conditions: 50 uM; remark: listed apart in the source
[14] = molecular target: T1, DNA topoisomerase 1 (Homo sapiens); test: Inhibition of human recombinant topoisomerase 1-mediated relaxation of supercoiled pUC19 DNA assessed as formation of nicked DNA at 1 to 50 uM using ethidium bromide staining by agarose gel electrophoresis; outline: as §1
[15] = molecular target: T1, DNA topoisomerase 1 (Homo sapiens); test: Inhibition of human recombinant topoisomerase 1 assessed as cleavage of 117-mer DNA fragment at 0.5 to 5 uM using ethidium bromide staining by agarose gel electrophoresis analysis

Row | Compound | Top1 relaxation inhibition (qualitative call) [2] | inhibition [3] | inhibition [4] | Activity [5] | inhibition [6] | inhibition [8] | inhibition [9] | Activity [10] | inhibition [12] | inhibition [13] | Topoisomerase 1 inhibition (active/inactive) [14] | inhibition [15] | Activity [1] | inhibition [7] | IC50 [11] [µM]
1 | COc1cc2c(NCCN(C)C)nc3c4ccncc4ccc3c2cc1OC | Active | inactive | inactive | Active | inactive | Active | Active | Active |  |  |  |  | Active | Dose-dependent effect | 1.02
2 | COc1cc([C@@H]2c3cc4c(cc3[C@@H](O[C@@H]3O[C@@H]5CO[C@@H](C)O[C@H]5[C@H](O)[C@H]3O)[C@H]3COC(=O)[C@H]23)OCO4)cc(OC)c1O |  |  |  |  |  |  |  |  | Active | Active |  |  |  |  | 
3 | CCN(CC)CCn1c(=O)c2cc(OC)c(OC)cc2c2ccc3cnccc3c21 |  |  |  | Active |  |  |  | Active |  |  | Active | inactive |  | Dose-dependent effect | 1.82

Further lines, with some results ahead:

Row | Top1 relaxation inhibition (qualitative call) [2] | inhibition [3] | inhibition [4] | Activity [5] | inhibition [6] | inhibition [8] | inhibition [9] | Activity [10] | inhibition [12] | inhibition [13] | Topoisomerase 1 inhibition (active/inactive) [14] | inhibition [15] | Compound | Activity [1] | inhibition [7] | IC50 [11] [µM]
4 |  | inactive | inactive | Active | inactive | Active |  | Active |  |  |  |  | CCN(CC)CCCNc1nc2c3cccnc3ccc2c2cc3c(cc12)OCO3 |  | Dose-dependent effect | 1.83
5 |  |  |  | Active |  |  | Active | Active |  |  | Active | inactive | CN(C)CCCNc1nc2c3cccnc3ccc2c2cc3c(cc12)OCO3 |  | Dose-dependent effect | 1.73
